Reference: publication PMC3940414 (Journal of Medicinal Chemistry, 2014)
Entries after “also recorded” stand apart in the source; their conditions may differ. Where two headings read alike, the source gives them in different places.

Assays:
[1] = tested on: common P450 metabolism enzymes; settings: background statement, ref not given; cited from earlier work
[2] = tested on: cannabinoid CB2 receptor; settings: background statement, ref not given; cited from earlier work
[3] = tested on: human ether-a-go-go related gene product (hERG); settings: background statement, ref not given; cited from earlier work
[4] = tested on: analgesia; settings: cited from earlier work
[5] = biological target: T1, rFAAH (Rattus norvegicus, UniProt P97612); experiment: Lineweaver–Burk kinetic analysis; type: biochemical; settings: after 3 h preincubation with the enzyme
T1 sequence (P97612 30-579 limits assumed): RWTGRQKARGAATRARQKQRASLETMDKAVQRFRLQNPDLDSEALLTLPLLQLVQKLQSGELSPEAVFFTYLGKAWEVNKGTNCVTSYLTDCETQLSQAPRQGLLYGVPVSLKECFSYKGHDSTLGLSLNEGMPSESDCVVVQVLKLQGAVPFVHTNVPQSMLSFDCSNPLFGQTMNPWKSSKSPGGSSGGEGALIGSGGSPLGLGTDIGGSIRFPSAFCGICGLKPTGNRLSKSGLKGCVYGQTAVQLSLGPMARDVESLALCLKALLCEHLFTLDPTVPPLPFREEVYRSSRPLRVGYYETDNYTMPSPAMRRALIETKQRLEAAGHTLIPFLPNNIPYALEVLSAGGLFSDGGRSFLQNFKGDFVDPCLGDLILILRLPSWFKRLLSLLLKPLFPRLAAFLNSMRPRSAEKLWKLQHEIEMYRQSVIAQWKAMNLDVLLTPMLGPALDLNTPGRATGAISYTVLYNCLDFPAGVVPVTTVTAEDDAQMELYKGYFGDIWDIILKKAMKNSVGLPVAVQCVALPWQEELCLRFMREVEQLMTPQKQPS

[6] = tested on: cannabinoid CB1 receptor; settings: background statement, ref not given; cited from earlier work
[7] = biological target: T2, purified recombinant rat FAAH (Rattus norvegicus, UniProt P97612); experiment: Reversibility of FAAH inhibition by dialysis dilution; type: biochemical; settings: 3 h preincubation 22 °C, then dialysis 4 °C, 18 h, 370-fold, pH 9
T2 sequence (P97612 30-579 limits assumed): T1 sequence (P97612 30-579 limits assumed)
In short: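 Purified recombinant rat FAAH (E. coli-expressed) in pH 9.0 Tris/EDTA/glycerol/Triton X-100/Hepes buffer, preincubated 3 h at 22 °C with test compound (final 80, 100 or 150 nM) or DMSO. Triplicate pre-dialysis activity assay, then dialysis (10 000 MW cutoff) against PBS, 4 °C, 18 h, stirred. Post-dialysis activity assayed in triplicate and expressed as % of DMSO control.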

[8] = tested on: vanilloid (TRP) receptors; settings: background statement, ref not given; cited from earlier work
[9] = tested on: lipid amides in the brain; settings: mice, i.p.; cited from earlier work
[10] = biological target: T1, rFAAH; type: biochemical
[11] = Recovery of thioesters from assay buffer and enzymatic assays; type: physicochemical; settings: for recovery from the assay buffer: 6 h
[12] = tested on: neuropathic pain; settings: cited from earlier work
[13] = tested on: endogenous brain levels of FAAH substrates (AEA, OEA, PEA); experiment: Brain lipid levels after i.p. inhibitor administration; type: in vivo; settings: mice, 3 h post i.p. 30 mg/kg, relative to reversible inhibitor 2
[14] = enzyme–inhibitor preincubation 0–6 h

Row | SMILES | mode of inhibition (Lineweaver–Burk) [5] | recovery of enzyme activity after dialysis dilution [7] | time-dependent change of inhibition potency (in words) [10, 14] | increase of brain anandamide levels over that of 2 [13] | also measured
1 | O=C(CCCCCCc1ccccc1)c1ncc(-c2ccccn2)o1 [compound 2] | reversible, competitive | restored full enzyme activity; also recorded: nearly full recovery of enzyme activity | does not display time-dependent inhibition |  | inhibition of common P450 metabolism enzymes [1]: does not significantly inhibit; binding to CB2 receptor [2]: does not bind; inhibition of hERG [3]: does not significantly inhibit; analgesic effect [4]: induces analgesia; binding to CB1 receptor [6]: does not bind; binding to vanilloid (TRP) receptors [8]: does not bind; duration of elevation of brain lipid amides [9]: 2 to 3 h
2 | COC(=O)c1ccc(-c2cnc(C(=O)CCCCCCc3ccccc3)o2)nc1 [compound 3] | reversible, competitive |  |  |  | 
3 | CSC(=O)c1ccc(-c2cnc(C(=O)CCCCCCc3ccccc3)o2)nc1 [compound 5] | reversible, competitive |  |  |  | recovery from the assay buffer [11]: recovered unchanged; recovery from enzymatic assays ([11]; enzymatic assays): recovered unchanged; time-dependent change of inhibition potency (in words) [10]: did not exhibit this time-dependent increase
4 | N#Cc1ccc(-c2cnc(C(=O)CCCCCCc3ccccc3)o2)nc1 [compound 7] |  |  |  |  | time-dependent change of inhibition potency (in words) [10]: did not display time-dependent increases in potency
5 | COC(=N)c1ccc(-c2cnc(C(=O)CCCCCCc3ccccc3)o2)nc1 [compound 8] |  |  |  |  | time-dependent change of inhibition potency (in words) [10]: did not display time-dependent increases in potency
6 | O=C(CCCCCCc1ccccc1)c1ncc(-c2ccc(CBr)cn2)o1 [compound 11] | noncompetitive | failing to restore FAAH activity; also recorded: little or no recovery of enzyme activity | most pronounced time-dependent increase in potency | approximately 2 fold | activity in a mouse model of neuropathic pain [12]: long acting in vivo activity; duration of elevation of brain lipid amides [9]: > 6 h; time of peak brain lipid amide levels [9]: 1.5 to 3 h
7 | O=C(CCCCCCc1ccccc1)c1ncc(-c2ccc(CCl)cn2)o1 [compound 12] |  |  | insensitive to preincubation |  | 
8 | N#CCc1ccc(-c2cnc(C(=O)CCCCCCc3ccccc3)o2)nc1 [compound 14] | noncompetitive | failing to restore FAAH activity; also recorded: little or no recovery of enzyme activity | did exhibit increases in potency | approximately 2 fold | activity in a mouse model of neuropathic pain [12]: long acting in vivo activity; duration of elevation of brain lipid amides [9]: > 6 h; time of peak brain lipid amide levels [9]: 1.5 to 3 h
9 | CSC(=O)Cc1ccc(-c2cnc(C(=O)CCCCCCc3ccccc3)o2)nc1 [compound 16] | reversible, competitive |  |  |  | time-dependent change of inhibition potency (in words) [10]: did not exhibit this time-dependent increase
10 | COC(=N)Cc1ccc(-c2cnc(C(=O)CCCCCCc3ccccc3)o2)nc1 [compound 17] | noncompetitive | do not appear to be even slowly reversible | did exhibit increases in potency |  | 
11 | CCOC(=O)/C=C/c1ccc(-c2cnc(C(=O)CCCCCCc3ccccc3)o2)nc1 [compound 18] | mixed kinetics | did not restore enzyme activity |  |  | 
12 | N#C/C=C/c1ccc(-c2cnc(C(=O)CCCCCCc3ccccc3)o2)nc1 [compound 19] | mixed kinetics | did not restore enzyme activity |  |  | 
13 | CCOS(=O)(=O)/C=C/c1ccc(-c2cnc(C(=O)CCCCCCc3ccccc3)o2)nc1 [compound 20] | noncompetitive |  |  | approximately 2 fold | 
14 | CS(=O)(=O)/C=C/c1ccc(-c2cnc(C(=O)CCCCCCc3ccccc3)o2)nc1 [compound 21] | noncompetitive |  |  | approximately 2 fold | 
15 | C[S+]([O-])/C=C/c1ccc(-c2cnc(C(=O)CCCCCCc3ccccc3)o2)nc1 (stereo not shown) [compound 22] | noncompetitive |  |  | approximately 2 fold | 
16 | CSC(=O)CCCCc1cnc(C(=O)CCCCCCc2ccccc2)o1 [compound 25] | reversible, competitive |  |  |  | recovery from the assay buffer [11]: recovered unchanged
